Assays:
[1] = Inhibition of Orai-mediated calcium entry in human Jurkat E6-1 cells after 1 hr by FLIPR assay; type: cell-based
[2] = Inhibition of Orai channel in phytohemagglutinin-stimulated human Jurkat E6-1 cells assessed as NFAT-induced transcription measured as IL-2 level after 20 hrs by ELISA; type: cell-based
[3] = Lipophilicity, log D of the compound at pH 7.4; type: physicochemical; settings: buffer
Rattus norvegicus [4] = test: (§1) Antiinflammatory activity against ovalbumin-induced model of allergic inflammation in brown Norway rat assessed as inhibition of eosinophil infiltration in bronchoalveolar lavage fluid at 30 mg/kg, po bid 1 hr before and 6.5 hrs post ovalbumin challenge measured 24 hrs post challenge relative to vehicle-treated control; type: functional; settings: Lung
How it was run: (§2)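 Brown Norway rats (200-250 g) sensitized i.p. with OVA/Alum on days 0, 14 and 21, then challenged with OVA aerosol on day 28. Oral dosing at 3, 10 or 30 mg/kg bid, 1 h before and 6.5 h after challenge. Vehicle: TPGS 11.7%, PEG-400 40%, propylene glycol 15%, water 33.3%. Eight rats per group. BALF eosinophils counted 24 h post-challenge; inhibition expressed versus vehicle. Dexamethasone served as positive control. Plasma levels measured by UPLC-MS.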

[5] = Clearance in Wistar rat at 1 mg/kg, iv; type: ADME, organism-based; set-up: dose 1 mg/kg, route intravenous; settings: in vivo
Rattus norvegicus [6] = test: as §1, with “3” for “30”; type: functional; settings: Lung; how it was run: as §2
Rattus norvegicus [7] = test: as §1, with “compound administered orally” for “at 30 mg/kg, po”; type: functional, organism-based; settings: Lung; how it was run: as §2
[8] = Drug metabolism in human liver microsomes at 5 uM after 30 mins in presence of NADPH; type: ADME; settings: read-out: Drug metabolism
How it was run: (§3)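 Rat or human hepatic microsomes (1 mg/mL protein) incubated with 5 µM compound plus NADPH for 30 min at 37 °C; result given as percent metabolized.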

[9] = Terminal half life in Wistar rat at 1 mg/kg, iv; type: ADME, organism-based; set-up: dose 1 mg/kg, route intravenous; settings: in vivo, read-out: beta t1/2 (converted)
[10] = molecular target: Calcium release-activated calcium channel protein 1 (Homo sapiens, UniProt Q96D31); test: Inhibition of human Orai1/STIM1 expressed in HEK293 cells assessed as inhibition of channel-mediated calcium current by electrophysiology assay in presence of 10 mM EGTA; type: cell-based
Calcium release-activated calcium channel protein 1, sequence (Q96D31 whole entry): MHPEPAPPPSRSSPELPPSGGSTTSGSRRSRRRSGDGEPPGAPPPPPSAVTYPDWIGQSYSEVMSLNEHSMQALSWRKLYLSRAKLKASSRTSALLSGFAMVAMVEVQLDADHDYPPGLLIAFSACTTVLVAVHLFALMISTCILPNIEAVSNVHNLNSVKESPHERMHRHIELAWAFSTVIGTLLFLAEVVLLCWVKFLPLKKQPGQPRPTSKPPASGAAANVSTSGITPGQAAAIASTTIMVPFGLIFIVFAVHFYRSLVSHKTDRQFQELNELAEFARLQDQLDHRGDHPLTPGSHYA
How it was run: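 Automated whole-cell patch clamp on HEK293 cells stably expressing human STIM1/Orai1. I_CRAC activated by passive store depletion with 10 mM EGTA in the internal solution. Holding potential 0 mV; 100 ms voltage ramps applied every 3 s. IC50 from normalized inhibition, at least 3 cells per concentration; values are mean ± SD of two or more determinations.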

Rattus norvegicus [11] = test: as §1, with “10” for “30”; type: functional; settings: Lung; how it was run: as §2
[12] = Passive permeability of the compound at 20 uM by PAMPA; type: ADME; settings: read-out: permeability
[13] = AUC (0 to 24 hrs) in Wistar rat at 10 mg/kg, po; type: ADME, organism-based; set-up: time < 24 hr, dose 10 mg/kg, route oral; settings: plasma
[14] = Volume of distribution at steady state in Wistar rat at 1 mg/kg, iv; type: ADME, organism-based; set-up: dose 1 mg/kg, route intravenous; settings: in vivo, read-out: Vdss
LAD2 = test: Inhibition of degranulation in human LAD2 cells assessed as inhibition of IgE-induced beta-hexosaminidase release preincubated for 30 mins by p-nitrophenyl-N-acetyl-D-glucosamide-based spectrophotometric assay; type: functional, cell-based
How it was run: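 Human LAD2 mast cells sensitized overnight with 100 ng/mL biotin-IgE in SCF-containing medium. Supernatant β-hexosaminidase measured with p-nitrophenyl-N-acetyl-glucosamide (pH 4.5, 90 min, 37 °C), stopped with glycine pH 10, absorbance read at 405 nm.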

Blood = test: Inhibition of IL2 secretion in rat whole blood after 24 hrs by Rat IL-2 DuoSet assay; type: functional, tissue-based
How it was run: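 Rat whole blood diluted 1:4 in RPMI and stimulated with concanavalin A (62.5 µg/mL) in the presence of increasing compound concentrations for 24 h. Supernatant IL-2 quantified by rat IL-2 ELISA against a standard curve; IC50 derived.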

CHO = test: Cytotoxicity against CHO cells; type: cell-based; settings: Cricetulus griseus
[15] = Oral bioavailability in Wistar rat at 10 mg/kg; type: ADME, organism-based; settings: in vivo
[16] = Cmax in Wistar rat at 10 mg/kg, po; type: ADME, organism-based; set-up: dose 10 mg/kg, route oral; settings: in vivo
[17] = Solubility of the compound in water; type: physicochemical
Rattus norvegicus [18] = test: as §1, with “against po dosed” for “against”, “plasma level >3-fold above IC50 for rat IL-2 inhibition compound administered” for “30 mg/kg, po”; type: functional; how it was run: as §2
[19] = Drug metabolism in rat liver microsomes at 5 uM after 30 mins in presence of NADPH; type: ADME; settings: read-out: Drug metabolism; how it was run: as §3
[20] = AUC (0 to 24 hrs) in Wistar rat at 1 mg/kg, iv; type: ADME, organism-based; set-up: time < 24 hr, dose 1 mg/kg, route intravenous; settings: plasma
Rattus norvegicus [21] = test: as §1, with “1” for “30”; type: functional; settings: Lung

With `Cn1nc(C(F)(F)F)cc1-c1cnc2[nH]c(Cc3ccccc3)cc2c1` the IC50 [1] was 1400 nM and the IC50 [2] was 3000 nM.
Work on `Cc1nnsc1C(=O)Nc1ccc(-n2nc(C(F)(F)F)cc2C(F)(F)F)cc1` yielded a logD [3] of 4.4, an IC50 [1] of 75 nM and an IC50 [2] of 10 nM.
With `Cc1cc(S(=O)(=O)N2CCOCC2)ccc1-c1cnc2[nH]c(-c3c(F)cccc3Cl)cc2c1` the IC50 [1] was 10000 nM.
Work on `Cn1nc(C(F)(F)F)cc1-c1cnc2[nH]c(C3CCCCC3)cc2c1` yielded an IC50 [1] of 310 nM and an IC50 [2] of 183 nM.
In the case of `Cc1cc(S(C)(=O)=O)ccc1-c1cnc2[nH]c(-c3c(F)cccc3Cl)cc2c1`, the IC50 [1] is reported as 280 nM and the IC50 [2] is reported as 290 nM.
Work on `COc1ccc(OC)c(-c2ccc(NC(=O)c3ccncc3F)cc2)c1` yielded a logD [3] of 3.5, an IC50 [1] of 82 nM and an IC50 [2] of 10 nM.
Molecule `COc1cc(OC)c(-c2cnc3[nH]c(-c4c(F)cccc4Cl)cc3c2)cn1` has an inhibition in vivo at 30 mg/kg (Rattus norvegicus [4]) of 75%, a clearance [5] of 8 mL/min/kg and an inhibition in vivo at 3 mg/kg (Rattus norvegicus [6]) of 9%. The inhibition (Rattus norvegicus [7]) was “Dose-dependent effect”, the metabolised at 0.5 h, 5 µM [8] was under 5% and the half-life [9] was 8 h. For the same molecule, the IC50 [10] was 440 nM, the inhibition in vivo at 10 mg/kg (Rattus norvegicus [11]) was 68% and the Papp at 20 µM [12] was 0.66 ×10⁻⁶ cm/s. The AUC(0-t) at 24 h [13] was 11200 ng·h/mL, the IC50 [1] was 150 nM and the Vd [14] was 5 L/kg. For the same molecule, the IC50 (LAD2) was 630 nM, the IC50 (Blood) was 740 nM and the IC50 (CHO) was over 100000 nM. The IC50 [2] was 68 nM, the bioavailability [15] was 62% and the Cmax [16] was 807 ng/mL. The solubility [17] was under 5 µg/mL, the “inhibition (INH)” value (Rattus norvegicus [18]) was 70% and the metabolised at 0.5 h, 5 µM [19] was 10%. It also gave an AUC(0-t) at 24 h [20] of 1820 ng·h/mL.
For `Fc1cccc(Cl)c1-c1cc2cc(-c3cc4c(cc3Cl)OC(F)(F)O4)cnc2[nH]1`, the IC50 [1] was 120 nM, the IC50 [2] was 56 nM and the solubility [17] was under 1 µg/mL.
Work on `Cn1nc(C(F)(F)F)cc1-c1cnc2[nH]c(-c3ccccc3Cl)cc2c1` yielded an IC50 [1] of 160 nM and an IC50 [2] of 260 nM.
Molecule `COc1cc(C)c(-c2cnc3[nH]c(-c4c(F)cccc4Cl)cc3c2)cn1` has a clearance [5] of 24 mL/min/kg, a metabolised at 0.5 h, 5 µM [8] of 15% and a half-life [9] of 2.1 h. It also gave an IC50 [10] of 104 nM, a Papp at 20 µM [12] of 0.1 ×10⁻⁶ cm/s and an AUC(0-t) at 24 h [13] of 2180 ng·h/mL. The IC50 [1] was 71 nM, the Vd [14] was 4.2 L/kg and the IC50 (LAD2) was 443 nM. For the same molecule, the IC50 (Blood) was 1300 nM, the IC50 (CHO) was over 100000 nM and the IC50 [2] was 40 nM. For the same molecule, the bioavailability [15] was 37%, the Cmax [16] was 153 ng/mL and the solubility [17] was under 5 µg/mL. The metabolised at 0.5 h, 5 µM [19] was 10% and the AUC(0-t) at 24 h [20] was 596 ng·h/mL.
With `Cc1cc(C(F)(F)F)ncc1-c1cnc2[nH]c(-c3c(F)cccc3Cl)cc2c1` the IC50 [1] was 129 nM and the IC50 [2] was 120 nM.
Molecule `C[C@@H]1C[C@H]2[C@@H]3CCC4=CC(=O)C=C[C@]4(C)[C@@]3(F)[C@@H](O)C[C@]2(C)[C@@]1(O)C(=O)CO` [DEXAMETHASONE] has an inhibition in vivo at 1 mg/kg (Rattus norvegicus [21]) of 100%.
